Results collected from several papers.
Target: Serine/threonine-protein kinase TAO1 (TAOK1, Homo sapiens, UniProt Q7L7X3)
Residues used in one study (Q7L7X3 1-1001): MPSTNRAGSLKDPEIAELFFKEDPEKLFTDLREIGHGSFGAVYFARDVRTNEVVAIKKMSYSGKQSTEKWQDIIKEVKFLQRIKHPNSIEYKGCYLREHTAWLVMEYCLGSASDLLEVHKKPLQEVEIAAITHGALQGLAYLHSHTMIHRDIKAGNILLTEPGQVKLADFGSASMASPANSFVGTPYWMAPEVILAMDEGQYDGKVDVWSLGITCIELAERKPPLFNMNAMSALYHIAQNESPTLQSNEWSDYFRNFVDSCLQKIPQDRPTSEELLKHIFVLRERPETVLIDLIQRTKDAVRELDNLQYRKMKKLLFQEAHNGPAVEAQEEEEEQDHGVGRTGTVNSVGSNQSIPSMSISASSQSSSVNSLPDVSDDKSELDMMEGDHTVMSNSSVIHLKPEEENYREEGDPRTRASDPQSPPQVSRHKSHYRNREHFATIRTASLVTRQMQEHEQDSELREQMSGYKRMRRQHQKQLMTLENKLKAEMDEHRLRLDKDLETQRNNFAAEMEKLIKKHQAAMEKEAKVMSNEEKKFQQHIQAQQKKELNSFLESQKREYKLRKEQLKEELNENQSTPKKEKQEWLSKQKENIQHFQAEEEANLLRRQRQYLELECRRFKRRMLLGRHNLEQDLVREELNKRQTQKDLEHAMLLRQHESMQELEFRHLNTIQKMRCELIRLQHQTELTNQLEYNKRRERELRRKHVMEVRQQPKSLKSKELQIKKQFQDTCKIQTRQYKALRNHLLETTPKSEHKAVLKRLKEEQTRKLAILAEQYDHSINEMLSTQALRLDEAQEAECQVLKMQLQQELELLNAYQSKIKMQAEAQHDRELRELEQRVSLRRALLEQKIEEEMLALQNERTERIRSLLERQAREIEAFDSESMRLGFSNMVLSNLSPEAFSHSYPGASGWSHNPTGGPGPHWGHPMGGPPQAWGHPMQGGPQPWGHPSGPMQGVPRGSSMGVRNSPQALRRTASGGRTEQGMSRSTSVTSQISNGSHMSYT

| Structure (SMILES) | read-out | technique | concentration | remaining binding [%] |
| --- | --- | --- | --- | --- |
| Cc1cnc(Nc2ccc(C(=O)N3CCC(N4CCCC4)CC3)cc2)nc1-c1cc2ccccc2s1 | binding | competition with immobilised ligand | 1 µM | 64 |
| CN(C)c1ncc(F)c(-c2cnn3ncccc23)n1 | binding | – | 1 µM | 73 |
| COc1cccc(CNC(=O)c2nc3scc(COCc4ccc(C(=O)O)cc4)c3c(=O)[nH]2)c1 | cell-free assay | competition with immobilised ligand | 1 µM | 69.5 |
| F[C@@H]1CCN(c2nccc(-c3cnn4ncccc34)n2)C1 | binding | – | 1 µM | 100 |
| FC(F)(F)Oc1cccc(-c2cnc3ccc(-c4ccncc4)nn23)c1 | binding | competition with immobilised ligand | 5 µM | 40 |
| COc1cnc(Nc2cccc(S(N)(=O)=O)c2)nc1N1CCN(c2ccccc2)C(=O)C1 | binding | competition with immobilised ligand | 1 µM | 86 |
| O=C(c1ccc(Nc2ncc(Cl)c(-c3ccc(Cl)s3)n2)cc1)N1CCC(N2CCCC2)CC1 | binding | competition with immobilised ligand | 1 µM | 47 |
| C=CC(=O)N1CCC(C(=O)NCC(=O)N2CCN(c3nc(-c4cnc(N)nc4C(F)F)nc(N4CCOCC4)n3)CC2)CC1 | binding | competition with immobilised ligand | 1 µM | 80 |
| C[C@H]1CCN(c2nccc(-c3cnn4ncccc34)n2)C1 | binding | – | 1 µM | 78 |
| COCCOc1nc(-c2ccc(Cl)nc2)nc2c1CN(C(=O)c1ncn3ccccc13)CC2 | cell-free assay | competition with immobilised ligand | 0.1 µM | 100 |
| CN(CCCC(F)(F)F)c1nccc(-c2cnn3ncccc23)n1 | binding | – | 1 µM | 100 |
| CC1=C(C#N)[C@@H](c2ccc3[nH]nc(C)c3c2)C(C#N)=C(c2ccc(Cl)cc2)N1 | cell-free assay | competition with immobilised ligand | 1 µM | 100 |
| C[C@@H](c1ccc(-n2cnc3c(N)ncnc32)cc1)N1CCc2nn(C)c(Cc3ccccc3)c2C1=O | binding | competition with immobilised ligand | 0.1 µM | 90 |
| CNC(=O)c1ccccc1Nc1cc(Nc2ccc(N3CCOCC3)cc2OC)ncc1C(F)(F)F | binding | competition with immobilised ligand | 1 µM | < 10 |
| O=C(NCC1CCOCC1)c1n[nH]cc1NC(=O)c1c(F)cccc1F | binding | competition with immobilised ligand | 1 µM | 83 |
| CN(C)c1nccc(-c2cnc3ncccn23)n1 | binding | – | 1 µM | 59 |
| O=C(c1ccc(Nc2ncc(Cl)c(-c3cc4ccccc4s3)n2)cc1)N1CCC(N2CCCC2)CC1 | binding | competition with immobilised ligand | 1 µM | 50 |
| CCC(=N\O)/C(C)=C/c1ccc(F)cc1 | cell-free assay | competition with immobilised ligand | 1 µM | 100 |
| N[C@@H]1CCN(c2nccc(-c3cnn4ncccc34)n2)C1 | binding | – | 1 µM | 100 |
| Nc1cnc(N2CCc3cc(S(=O)(=O)Nc4c(F)cc(Cl)cc4F)cc(N4CCCC4=O)c32)nc1 | cell-free assay | competition with immobilised ligand | 1 µM | 80 |
| COc1ccnn2ncc(-c3ccnc(N(C)C)n3)c12 | binding | – | 1 µM | 81 |
| O=C1NC(c2ccccn2)Sc2ccccc21 (centres unmarked) | cell-free assay | competition with immobilised ligand | 1 µM | 96 |
| COc1cnc(Nc2cccc(S(N)(=O)=O)c2)nc1N1CCN(c2ccccc2)CC1 | binding | competition with immobilised ligand | 1 µM | 80 |
